Sampled rows, rich in hits. Any-hit rate of the full collection: about 2.3%.
EBNA-1 inh = blocks EBNA-1 binding to DNA. 300,000 tested, 0.34% active. AID 1950. EBNA-1 DNA binding, fluorescence polarization. inhibition, % at 14.8 µM; in the data active = inhibition above about 28%
NS3 helicase inh = blocks Hepatitis C virus NS3 helicase unwinding; AID 1800; NS3 helicase DNA unwinding, Cy5 molecular beacon fluorescence; 290,000 tested, 0.56% active; inhibition, % at 10.9 µM;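 active = inhibition above the mean of all tested compounds plus 3 SD, set per campaign, cut at about 35% in these data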;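 note: 0% = DMSO wells and 100% = thioflavine S control wells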
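Assay system – hepatitis C virus NS3 helicase domain fragment enzyme · Buffer or medium – MOPS pH 6.5, MgCl2, DTT, Tween20, BSA · Reagent – Cy5/quencher beacon DNA duplex and ATP to start · Compound – single 10.9 µM dose · Timing – 1 h at 25 °C · Technique – Cy5 beacon fluorescence read at start and 1 h · Measure – % inhibition of unwinding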
GPR7 antag = human neuropeptides B/W receptor 1 antagonism; P48145; GPR7-expressing cells, fluorescence antagonist assay; inhibition, % at 4.4 µM; 290,000 tested, 1.1% active; AID 1861; in the data active = inhibition above about 16%, passing the limit was not always enough;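 note: cells stimulated with the agonist NPW; 0% = agonist with vehicle and 100% = vehicle without agonist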
Target sequence (P48145 whole entry, looked up): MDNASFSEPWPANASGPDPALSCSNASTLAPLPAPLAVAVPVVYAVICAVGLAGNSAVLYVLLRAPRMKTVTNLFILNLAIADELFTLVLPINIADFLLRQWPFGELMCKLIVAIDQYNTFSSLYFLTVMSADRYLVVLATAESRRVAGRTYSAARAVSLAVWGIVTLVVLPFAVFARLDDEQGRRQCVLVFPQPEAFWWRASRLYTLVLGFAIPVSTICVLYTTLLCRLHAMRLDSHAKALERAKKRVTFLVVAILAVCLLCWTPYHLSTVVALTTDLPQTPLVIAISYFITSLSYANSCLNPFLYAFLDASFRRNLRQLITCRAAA
EBV gp42 block = blocks Epstein-Barr virus glycoprotein 42 binding; Fluorescence polarization binding assay, mP read-out; Q1HVG2; 220,000 tested, 0.42% active; AID 1085; inhibition, % (tested at 21.74 µM); in the data active = inhibition above about 50%
ZTA DNA inh = counter-screen for EBNA-1 inhibitors: inhibitors of Epstein-Barr virus ZTA; P03206; ZTA-DNA binding, fluorescence polarization; inhibition, % at 11 µM; 320,000 tested, 0.15% active; AID 2234; in the data active = inhibition above about 33%
Target sequence (P03206 whole entry, looked up): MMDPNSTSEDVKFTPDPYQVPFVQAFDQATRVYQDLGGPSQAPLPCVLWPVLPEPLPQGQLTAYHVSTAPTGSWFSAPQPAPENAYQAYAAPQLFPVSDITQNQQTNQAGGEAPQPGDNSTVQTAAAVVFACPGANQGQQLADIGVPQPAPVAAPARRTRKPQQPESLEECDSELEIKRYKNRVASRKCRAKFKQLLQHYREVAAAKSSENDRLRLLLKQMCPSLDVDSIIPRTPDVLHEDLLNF
HCV core dimer = blocks dimerization of HCV core protein; TR-FRET GST/Flag-core106 dimerization, 1536-well; inhibition, % at 5 µM; 300,000 tested, 0.33% active;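 active = inhibition above the mean of all tested compounds plus 3 SD, set per screening campaign, cut at about 45% in these data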
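assay system = GST-tagged and Flag-tagged HCV core protein residues 1-106 | controls = unlabelled core106 and no-GST-core106 wells | incubation = compound-protein-antibody incubation 4 h at 22.5 °C | probe or stimulus = Eu donor and XL665 acceptor anti-tag antibodies | read-out = % inhibition based on acceptor/donor emission ratio | signal = TR-FRET 671 and 617 nm emission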
GPR7 antag conf = human GPR7 antagonism, confirmation assay; shares compounds with GPR7 antag; GPR7-expressing cells, calcium fluorescence antagonist mode; inhibition, % at 4.4 µM; 2,400 tested, 52% active; AID 1952; in the data active = inhibition above about 24%;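 note: stimulated with the GPR7 agonist NPW; 0% = agonist plus vehicle and 100% = vehicle alone without agonist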
MCHR1 antagonist = antagonizes human MCHR1, a GPR7 antagonist counter-screen. shares compounds with GPR7 antag. MCHR1-expressing cells, fluorescence antagonist assay. inhibition, % at 4.4 µM. 2,400 tested, 62% active; in the data active = inhibition above about 22%;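 note: 0% = vehicle with agonist and 100% = vehicle without agonist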
* = called active by the depositor; . = no result shown.

SMILES	EBNA-1 inh	NS3 helicase inh	GPR7 antag	EBV gp42 block	ZTA DNA inh	HCV core dimer	GPR7 antag conf	MCHR1 antagonist
CSc1cccc(NC(=S)NC(=O)c2cccnc2)c1	.	8	-7	.	.	.	.	.
O=C1c2cccc3c([N+](=O)[O-])ccc(c23)C(=O)N1c1ccc(Cl)cn1	3	7	33*	80*	5	-39	100*	104*
COc1cc(CNC(C)C)c(Br)cc1OC1CCCC1	-5	7	-12	-3	1	0	.	.
O=C(Nc1ccc2c(c1)OCO2)c1ccc2c(c1)OCO2	-3	9	-6	10	8	16	.	.
S=C(NCc1ccccc1Cl)NC1CCCC1	-6	-4	21*	-15	-24	-5	-4	19
COCCn1c(C)cc(C(=O)COC(=O)c2ccccc2Br)c1C	-5	-6	11	-9	12	7	.	.
CC(C)(C)c1ccc(-c2nc(NCc3cccnc3)c3ccccc3n2)cc1	3	-26	23*	-22	5	1	41*	30*
O=Cc1ccc(N2Cc3ccccc3C2)cc1	3	-6	-11	.	-11	39	.	.
CCNC(=O)NC(=O)C(C)OC(=O)c1oc2ccc(OC)cc2c1C (centres undefined)	14	1	38*	-21	16	8	8	15
Cc1sc2ncn(CC(=O)Nc3ccccc3F)c(=O)c2c1-c1ccccc1	12	-1	-10	-2	-12	-1	.	.
CN(CCOc1ccc(-c2ccn(S(=O)(=O)c3c(Cl)cccc3Cl)n2)cc1)c1ccccn1	-5	1	-2	-11	-5	-7	.	.
CN1C(=O)/C(=C\c2ccc(N(C)C)cc2)OC1=S	.	-4	44*	.	.	.	44*	52*
O=C(CCC(=O)N1CCSc2ccccc21)Nc1cccc(F)c1	-6	7	-1	.	2	3	.	.
COC(=O)C(C(=O)OC)c1ccc(-n2cccc2)cc1	8	5	35*	-14	5	-1	12	9
CCN(c1ccccc1)S(=O)(=O)c1cc(C(=O)OC(C)C(=O)Nc2ccc3c(c2)OCCO3)ccc1C (centres undefined)	-10	-9	-3	-20	-20	14	.	.
O=C(NCc1ccco1)/C(=C\c1ccco1)NC(=O)c1ccco1	0	11	-10	4	-8	-3	.	.
CCN(CC)CCSc1nc2ccccc2c(=S)n1-c1ccccc1	-7	-70	40*	-15	5	-4	40*	39*
CN(C)c1ccc(-c2nnn(CC(=O)NCc3ccc4c(c3)OCO4)n2)cc1	1	-10	24*	-7	8	6	1	12
Cc1ccc(CNS(=O)(=O)c2ccc(C)s2)cc1	-17	19	28*	.	-3	6	12	4
CC1CCCC(NC(=O)CNC(=S)N(Cc2ccccc2)Cc2cccs2)C1C (centres undefined)	1	10	22*	-2	-8	4	32*	24*
C/C(=C\C=C\c1ccccc1)C(=O)c1c(C)cc(C)[nH]c1=O	-7	7	-7	4	8	2	.	.
CCNC(=O)Nc1ccc(-n2nc(C)c(C(=O)OCC)c2C)nc1	-1	-1	-6	-10	-14	-3	.	.
CCn1c2ccccc2c2cc(NC(=O)c3cc(OC)cc(OC)c3)ccc21	25	17	-4	-12	-6	5	.	.
CCn1cc(CN2CCCC(C(=O)Nc3ccc(-c4cscn4)cc3)C2)c(C)n1 (centres undefined)	-11	-2	-2	.	-6	-6	.	.
O=C(/C=C/c1ccccc1)c1ccc(NC2=NCCCS2)cc1	-14	-28	8	2	-5	-1	.	.
SMILES	EBNA-1 inh	NS3 helicase inh	GPR7 antag	EBV gp42 block	ZTA DNA inh	HCV core dimer	GPR7 antag conf	MCHR1 antagonist
CCCN(CCC)c1nc(Cl)nc(NCc2ccco2)n1	20	6	21*	10	13	7	-13	7
O=S(=O)(Cc1ccc(Cl)cc1)NCc1cccnc1	-4	7	25*	-17	-7	0	-4	-3
COc1cc(/C=C2\SC(=O)N(CC(=O)Nc3ccccc3F)C2=O)cc(Cl)c1O	0	-10	12	.	3	-10	.	.
COc1ccc(CN(C)Cc2nc(Cc3cccc(F)c3)no2)c2cccnc12	-8	1	30*	-18	8	0	22	43*
CCN(C(=O)CN1C(=O)S/C(=C\c2cccc(Cl)c2)C1=O)C1CCS(=O)(=O)C1 (centres undefined)	-3	-1	-14	.	-34	-9	.	.
CCOC(=O)c1c(NC(=O)CSc2ncccn2)sc2c1CCN(Cc1ccccc1)C2	.	-80	27*	-11	.	.	22	51*
CC(=O)Nc1ccc2nc(NC(=O)c3ccc([N+](=O)[O-])o3)sc2c1	1	23	10	.	-8	3	.	.
C/C(=N\NC(=O)Cc1ccc([N+](=O)[O-])cc1)c1cccnc1	.	-3	23*	.	.	.	0	16
O=C(CN1CCC(c2nc3ccccc3s2)CC1)NCc1cccs1	-5	-16	48*	-13	1	8	39*	57*
CCCCCCCCCCOC(=O)Cn1c(COc2cccc(C)c2)[n+](C)c2ccccc21	0	-55	45*	.	10	-3	68*	85*
CCCC1Nc2ccc(C(=O)O)cc2C2C=CCC12 (centres undefined)	9	27	-1	-2	25	-9	.	.
Clc1ccc(CN2CCc3c([nH]c4ccccc34)C2)cc1Cl	0	-64	53*	.	0	-12	73*	33*
O=C(COc1cccc2ccccc12)N/N=C/c1ccncc1	-1	-13	-8	1	-21	0	.	.
O=C(Cc1n[nH]c(=O)c2ccccc12)Nc1cccc(S(=O)(=O)N2CCCCCC2)c1	.	.	.	.	-14	.	.	.
CCn1c(C)nc2cc(N)ccc21	4	4	27*	-24	-12	-4	-10	1
Clc1ccc(CN(Cc2ccc(Cl)cc2)c2nn[nH]n2)cc1	9	16	26*	-9	8	6	25*	21
Cc1nn(C)c(C)c1Nc1ccc(N2C(=O)C3CC=CCC3C2=O)cc1[N+](=O)[O-] (centres undefined)	-2	2	-12	-8	-1	-3	.	.

Source: PubChem
